# Results taken from the RNAGym collection of RNA variant scans (doi:10.1126/science.aae0568).
# Fewer inactive variants are shown than the library holds.
# B1: tRNA (parent)
# chain: GUUCCGUUGGCGUAAUGGUAACGCGUCUCCCUCCUAAGGAGAAGACUGCGGGUUCGAGUCCCGUACGGAACG
# Variants of: B1
# Assay: yeast fitness relative to wild type (ratio to wild type); higher = fitter; tRNA-Arg(CCU), competitive growth, 37 C, YPD
# Procedure, shortened: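 Variants of the tRNA-Arg(CCU) gene were chemically synthesised with a 3% per-site mutation rate across 69 sites and placed at the native genomic locus in Saccharomyces cerevisiae. Six parallel replicates of the pooled strains were competed in YPD at 37°C for 24 hours, and gene amplicons from the start and end populations were read by 100-nucleotide paired-end sequencing. Darwinian fitness relative to wild type was derived from changes in genotype frequencies. Genotypes required ≥ 100 starting reads, and estimates < 0.5 were set to 0.5.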
row,Variant,yeast fitness
1,U3C U32G A37G,≤ 0.5
2,U3C U35G A57C A70C,≤ 0.5
3,U3C U47A,0.907
4,U3C U47C,0.866
5,U3C U47C C49U G51A,≤ 0.5
6,U3C U47G,0.7
7,U3C U47G U64A,≤ 0.5
8,U3C U53C,0.78
9,U3C U54A,0.676
10,U3C U54A C62U,≤ 0.5
11,U3C U54C,0.873
12,U3C U54C C61G,0.577
13,U3C U54G,0.536
14,U3C U59A,0.846
15,U3C U59C A69C,1.02
16,U3C U59G,0.71
17,U3C U64A,0.792
18,U3C U64C,1.04
19,U3G A14C,0.773
20,U3G A14C A20U,≤ 0.5
21,U3G A14C A42U G44C,0.578
22,U3G A14G G39C,≤ 0.5
23,U3G A14U,0.629
24,U3G A14U A15U A20C C33G A40U C61G,0.543

row,Variant,yeast fitness
1,U3G A14U C29U A37G,≤ 0.5
2,U3G A14U C29U A37G G51A,≤ 0.5
3,U3G A14U G48C C49U C61A,≤ 0.5
4,U3G A15C C30G C33G A37C,0.795
5,U3G A15G,0.846
6,U3G A15G A21G U26C C29G C30U C49U A57U,≤ 0.5
7,U3G A15G A21U C24U G38A,0.571
8,U3G A15G A21U C24U U35C G38A,≤ 0.5
9,U3G A15G C24G G44A G50A C55U,≤ 0.5
10,U3G A15G C24G G50A,0.539
11,U3G A15G C24G G50A C55U C61U A65U,≤ 0.5
12,U3G A15G G23A,≤ 0.5
13,U3G A15G G23A U47C,≤ 0.5
14,U3G A15U,0.633
15,U3G A15U U35C,≤ 0.5
16,U3G A20C A21G,0.798
17,U3G A20C A65U,0.589
18,U3G A20C G44C U47C C61U,≤ 0.5
19,U3G A20G A45G,0.75
20,U3G A21C C46U,0.505
21,U3G A21G C31G C33U A43U G56A A69U,≤ 0.5
22,U3G A21G C62U,0.538
23,U3G A21G G38C C49U A69C,≤ 0.5
24,U3G A36C A45C G58A G68C,≤ 0.5

row,Variant,yeast fitness
1,U3G A36C A45C G58A G68C A70U,≤ 0.5
2,U3G A36G,0.977
3,U3G A36G A43G,0.735
4,U3G A36U,0.598
5,U3G A37C A40G U47C,≤ 0.5
6,U3G A37C A42U A43G G58C C62U,≤ 0.5
7,U3G A37C G56A,0.533
8,U3G A37U,0.683
9,U3G A42C,0.754
10,U3G A42C G67C,≤ 0.5
11,U3G A42U,0.758
12,U3G A42U C49U,0.613
13,U3G A43C G48A A70C,0.617
14,U3G A43G A45U,0.539
15,U3G A43G C55A,0.536
16,U3G A43G U47A C49A,0.535
17,U3G A43U,1.08
18,U3G A43U U53C U54A A57C A65C,≤ 0.5
19,U3G A45C,0.973
20,U3G A45C A69U,1.08
21,U3G A45C A70U,0.857
22,U3G A45C U54C A69U,0.793
23,U3G A45G,1
24,U3G A45G C49G,0.633

row,Variant,yeast fitness
1,U3G A57G,0.908
2,U3G A65G,1.1
3,U3G A69U,0.924
4,U3G A70U,0.831
5,U3G C4A A40U,0.547
6,U3G C4A A40U A57G C62U,≤ 0.5
7,U3G C4A A40U U54C,≤ 0.5
8,U3G C4A C11G C31G,0.533
9,U3G C4A G9A U64A,≤ 0.5
10,U3G C4A G12A C29A C30G C62A A69C,≤ 0.5
11,U3G C4G C22U C29U A65G,≤ 0.5
12,U3G C4G C49G,0.826
13,U3G C4G G6C C29A A36C C62U,≤ 0.5
14,U3G C4G G6C C29A A36C G52C,≤ 0.5
15,U3G C4G G6C C29A A36C G52C G56A,≤ 0.5
16,U3G C4G G6C C29A A36C G52C U64C,≤ 0.5
17,U3G C4U A14U A15U A20C C33G A40U C61G,0.577
18,U3G C4U A15G C24G C55U,≤ 0.5
19,U3G C4U U35A G58A G67U,≤ 0.5
20,U3G C5A,0.779
21,U3G C5A A20G A70U,≤ 0.5
22,U3G C5G G10A C30A C31G U47G C49A C60U G67A,≤ 0.5
23,U3G C5G U19C,≤ 0.5
24,U3G C5G U19C U47A C55A G68A,≤ 0.5

row,Variant,yeast fitness
1,U3G C5U C31A A65U,≤ 0.5
2,U3G C5U C62A,≤ 0.5
3,U3G C5U G6A A65U,≤ 0.5
4,U3G C5U G23C C34G C55G A70C,≤ 0.5
5,U3G C5U G39A C49U,≤ 0.5
6,U3G C5U U26A G38A C55A C66U,0.568
7,U3G C5U U26A G68A,≤ 0.5
8,U3G C5U U32A C33U,0.595
9,U3G C5U U32C G41C,≤ 0.5
10,U3G C5U U32C G41C C49U G67A,≤ 0.5
11,U3G C5U U32C G41C C49U U59G,≤ 0.5
12,U3G C11A C34G A45C,≤ 0.5
13,U3G C11A C34G A45C G52C,0.546
14,U3G C11A G52A C66G G68C,≤ 0.5
15,U3G C11A U13C C33A A42U C55A,≤ 0.5
16,U3G C11G G44A G48A,≤ 0.5
17,U3G C11G U13A C30G C66U A69U,≤ 0.5
18,U3G C11U A40U,0.529
19,U3G C11U A43U A57U C66A,≤ 0.5
20,U3G C11U A45U,0.559
21,U3G C11U A70G,0.576
22,U3G C11U C22A,≤ 0.5
23,U3G C11U C55G,≤ 0.5
24,U3G C11U U19C A20U A43U C62G C66A A69C,≤ 0.5

row,Variant,yeast fitness
1,U3G C22A,0.682
2,U3G C22A C24U U35G A45U,≤ 0.5
3,U3G C22A C24U U35G A45U G56A,≤ 0.5
4,U3G C22A G25C C33U A69C,0.507
5,U3G C22G C29A,≤ 0.5
6,U3G C22U A57G C60A A65U,0.63
7,U3G C22U C27U G56A,≤ 0.5
8,U3G C24A A40C,≤ 0.5
9,U3G C24A C30U A57C A69U,≤ 0.5
10,U3G C24G C49U C55G G58A,≤ 0.5
11,U3G C24G C49U G58A G63A,≤ 0.5
12,U3G C24U C31U C61U,0.57
13,U3G C24U C31U G50U A69U,0.56
14,U3G C24U C34U A40G C55G,≤ 0.5
15,U3G C27A A65U,≤ 0.5
16,U3G C27A C61A C62U,≤ 0.5
17,U3G C27G C49G A70G,≤ 0.5
18,U3G C27G U35C,≤ 0.5
19,U3G C27U,0.798
20,U3G C27U U35G A42U,≤ 0.5
21,U3G C29A C46U C61G,≤ 0.5
22,U3G C29A U35G G51A,≤ 0.5
23,U3G C30A,0.868
24,U3G C30A C31G,0.669

row,Variant,yeast fitness
1,U3G C30G,≤ 0.5
2,U3G C30G A40G,0.836
3,U3G C30G C62U,≤ 0.5
4,U3G C30G G56A,≤ 0.5
5,U3G C30U G48C,0.593
6,U3G C30U G48C G68C,0.526
7,U3G C31A,0.747
8,U3G C31A A45C,≤ 0.5
9,U3G C31G,0.874
10,U3G C31G A43C G52A,0.595
11,U3G C31G U64A C66U G68C,≤ 0.5
12,U3G C31U C34U C46G,≤ 0.5
13,U3G C31U C49U A70C,≤ 0.5
14,U3G C31U C49U G50A,≤ 0.5
15,U3G C33A G52A,0.651
16,U3G C33U A37C A65C,≤ 0.5
17,U3G C46A A57U A69U,≤ 0.5
18,U3G C46G G52C,≤ 0.5
19,U3G C46U C49U,0.698
20,U3G C46U G68C,0.607
21,U3G C49A,0.655
22,U3G C49A G63U G67A,≤ 0.5
23,U3G C49G,0.809
